Assays:
[1] = folding enthalpy; higher = less favourable; fluorescence melt of hairpins on a sequencing array, two-state fit; conditions: sodium 0.088 M
Outline: (§1)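 Two-state fits, bootstrapped, provided melting temperature and folding enthalpy from Cy3 fluorescence normalised to pre-quench Cy3 and to control constructs. Library hairpins with annealed Cy3 and quencher oligos were imaged on a sequenced MiSeq flow cell in 50 mM Na-HEPES pH 8.0, 25 mM NaCl, at 2.5 °C intervals up to 60 °C. Four replicates were combined with inverse-variance weighting. A 9.35 °C upward shift was applied to fitted temperatures to match UV melts.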

[2] = melting temperature; fluorescence melt of hairpins on a sequencing array, two-state fit, raised by 9.35 °C to match UV melts; conditions: sodium 0.088 M
Outline: as §1

Sequence | folding enthalpy [1] [kcal/mol] | Tm [2] [°C]
GCGACCGGAAACGACCGC (((..((....))..))) | -27.4 | 41.8
GGAGGCGAAAGCCCGTCC ((((((....)))..))) | -8.99 | 39.7
GACACGCGAAAGCGAGTC (((.(((....))).))) | -24.3 | 60.5
GGTGTTCGAAAGAAACC (((.(((....)))))) | -14.1 | 34.1
GCCTTGGGAAACTAAGGC (((((.(....).))))) | -34.7 | 50.9
GAGGCTCCGAAAGGACTC (((..(((....)))))) | -15.5 | 34.4
GGCATTGAAAAATGCC ((((((....)))))) | -36.2 | 61.5
GGTCTCGAAAGAGGACC ((((((....))).))) | -28.3 | 49.5
GGGCTCGAAAGAGTACCC ((((((....)))..))) | -17.5 | 45
GGTCCTGGAAACAGGGCC ((.((((....)))).)) | -46.3 | 60.8
GAAAGGGGAAACCCTTTC (((((((....))))))) | -47 | 54.8
GCGAGGCGAAAGCTTAGC ((.(.((....)).).)) | -16.7 | 56.9
GATCGTGCAACGATC ((((((...)))))) | -41 | 67.8
GTAATGCGAAAGCAGTAC (((.(((....))).))) | -30.6 | 53.4
GCAACATCGAAAGATTGC (((..(((....)))))) | -19.8 | 34.2
GCACAACGAAAGTTCTGC (((.(((....))).))) | -26.1 | 36.8
CGCGGAATTCTCCGCG ((((((....)))))) | -32 | 69.3
GCGATCGCGAAAGCGCGC (((..(((....)))))) | -15.4 | 55.2
GTCTGTACGAAAGTAGAC (((..(((....)))))) | -24.2 | 36.4
TGATCGAAAGATCA (((((....))))) | -21 | 51.3
GGGTCCGAAAGGATCCC ((((((....))).))) | -31.5 | 60.1
GCACCGGCGAAAGCCTGC (((..(((....)))))) | -12.6 | 39.1
GATACCGAAAGGTTGATC ((((((....)))..))) | -13.6 | 31.4
GTGGTGCGAAAGCATCAC (((.(((....))).))) | -30.4 | 67

Sequence | folding enthalpy [1] [kcal/mol] | Tm [2] [°C]
GATCTCTACTGAGATC ((((((....)))))) | -41.6 | 53.2
GTAAGCGAAAGCTGGTAC ((((((....)))..))) | -11 | 32.3
GGACTAGGAAACTAGTCC (((((((....))))))) | -44 | 61.5
GCAGTCGGAAACGACCAC (..((((....))))..) | -8.16 | 32
CGCCCTCGGAAACGAGCG (((..(((....)))))) | -12.2 | 34.5
GATCTCACGAGAGATC ((((((....)))))) | -39.5 | 52.3
GTGCATGAAAATGCAC ((((((....)))))) | -31.6 | 67
GAGTTAGGAAACTAACCC (.(((((....))))).) | -17.4 | 30.4
GATCCCGACGGGGATC ((((((....)))))) | -27.8 | 65.8
GCGTTTAAACGC ((((....)))) | -29.4 | 54.7
GCCTCCGGAAACGGAAGC ((.((((....)))).)) | -22.7 | 45.9
GATTTTGGAAACAGAATC ((((.((....)).)))) | -24.7 | 32.1
GAACGCGAAAGCGCTTTC ((((((....)))..))) | -8.13 | 29.7
GATCTTCTTAAAGATC ((((((....)))))) | -32.7 | 46
GTGAGCGAAAGCTGCAC ((((((....))).))) | -13.8 | 48.7
GAGCGGGCGAAAGCCCTC (((..(((....)))))) | -6.71 | 25.9
CGAGATCGGAAACGATCG (((..(((....)))))) | -20 | 51.6
GATCTCGAGGGAGATC ((((((....)))))) | -19.9 | 51.7
GATCATCTTGATGATC ((((((....)))))) | -43.4 | 57.2
GTCCAGCGAAAGCTGAC (((.(((....)))))) | -11.4 | 46.4
GTCTCTGGAAACAGAGGC (.(((((....))))).) | -26.2 | 49.5
GGGAGAGGAAACTCTTCC ((.((((....)))).)) | -30.7 | 45.5
GATCGTTGGACGATC ((((((...)))))) | -35.1 | 54.8
GATACCCGAAAGGGCATC (((.(((....))).))) | -18.8 | 49.5

Sequence | folding enthalpy [1] [kcal/mol] | Tm [2] [°C]
GGTATCCCGAAAGGGACC (((..(((....)))))) | -9.73 | 34.8
GAAAACCCGAAAGGGTTC (((..(((....)))))) | -8.48 | 39.8
GTCCCACGAAAGTGCGAC (((.(((....))).))) | -24.9 | 46.5
GCCCACGAAAGTGGCGGC ((((((....)))..))) | -14 | 57.6
GATCCCCTATGGGATC ((((((....)))))) | -36.9 | 60.8
GAGAGCGGAAACGCCCTC (((.(((....))).))) | -16.7 | 47.2
GGCCAGCGAAAGCTAGCC (((.(((....))).))) | -29.6 | 56.4
GATCCCATGCGGGATC ((((((....)))))) | -34 | 60.6
GTCTACGAAAGTAGAC ((((((....)))))) | -36.8 | 66.8
GAGCGTGGAAACGCGTTC ((.((.(....).)).)) | -12.1 | 51.7
GATCACTAAGTGATC ((((((...)))))) | -33.9 | 55.2
GATCAAAGGCTTGATC ((((((....)))))) | -31.5 | 41
GTACTTGGAAACAAGCAC ((.((((....)))).)) | -25.8 | 37.8
GCCAACGGAAACGTTGAC (.(((((....))))).) | -16.5 | 46.5
GCGGAGCTCCGC ((((....)))) | -20.9 | 55.2
CGCGGACAGTTCCGCG ((((((....)))))) | -40.7 | 66.6
GGGTGCGAAAGCAGTCCC ((((((....)))..))) | -14.6 | 50.5
GACACCGGAAACGGTACC (..((((....))))..) | -10.5 | 24.2
GCGAGTAGTCGC ((((....)))) | -19.9 | 54.3
GGCAGCGAAAGCTGAGCC ((((((....)))..))) | -14.1 | 51.9
GACCGCGAAAGCGCTGTC ((((((....)))..))) | -14.3 | 39
CGTTCGGAAACGAGCACG ((((((....)))..))) | -13.2 | 30.7
GTCGACGGAAACGCCGAC ((((.((....)).)))) | -44.7 | 55.3
GTTTCCGAAAGGAGAAAC ((((((....)))..))) | -16.8 | 32.5

Sequence | folding enthalpy [1] [kcal/mol] | Tm [2] [°C]
GATCAACACCTTGATC ((((((....)))))) | -32.7 | 46.7
GTTTTACGAAAGTATAAC (((.(((....))).))) | -23.9 | 37.5
GCAACCCGAAAGGGCTGC (((.(((....))).))) | -44.6 | 60.6
GCTCCACGAAAGTGAAGC (((.(((....))).))) | -30.2 | 51.2
GATCGAAATATCGATC ((((((....)))))) | -32.7 | 49
GGTAGCCGAAAGGCAACC (((.(((....))).))) | -23.8 | 57.9
GCCGCGCGAAAGCATGGC (((..((....))..))) | -26.7 | 60.1
GCGGGAAACCGC ((((....)))) | -22.9 | 67.3
GAAACGACGAAAGTCTTC (((..(((....)))))) | -9.41 | 29.5
GATCCATCGCTGGATC ((((((....)))))) | -39.1 | 50.8
GCGAGCTATCGC ((((....)))) | -24.2 | 60.8
GATCTGACCGCAGATC ((((((....)))))) | -27.4 | 48
GAGGCCGAAAGGCTCCTC ((((((....)))..))) | -10.2 | 40.8
GATACAGGAAACTGTACC (.(((((....))))).) | -15.4 | 31.1
GAGGTCGGAAACGACCCC (.(((((....))))).) | -9.23 | 48.3
GATAGGGGAAACCCTACC (.(((((....))))).) | -16.8 | 31.1
GATCTGACCCCAGATC ((((((....)))))) | -34.3 | 45.8
GATCATCGATATGATC ((((((....)))))) | -29.4 | 45.3
GATCTATGGTAGATC ((((((...)))))) | -28.9 | 36.9
GCTAGGCGAAAGCTTAGC ((((.((....)).)))) | -31.1 | 61
GATCCGGGAACGGATC ((((((....)))))) | -33.4 | 66.1
